# Active and inactive are the calls of the source. The rule behind the calls is not given here.
# Key:
# [1] = system: Mus musculus; assay: Antiobesity activity in B6.V/J ob/ob mouse assessed as inhibition of body weight gain at 25 mg/kg, po bid measured after 14 days relative to vehicle-treated control; type: functional; settings: 336 h
# [2] = system: Mus musculus; assay: Antiobesity activity in B6.V/J ob/ob mouse assessed as change in brain weight at 5 mg/kg, po bid measured after 14 days (reference value: 0.340 +/- 0.017 g); type: functional
# [3] = system: Mus musculus; assay: Antiobesity activity in B6.V/J ob/ob mouse assessed as change in heart weight at 5 mg/kg, po bid measured after 14 days (reference value: 0.150 +/- 0.003 g); type: functional
# [4] = Terminal half life in Sprague-Dawley rat at 10 mg/kg, po; type: ADME, organism-based; set-up: dose 10 mg/kg, route oral; settings: in vivo, read-out: beta t1/2
# Procedure, shortened: (§1)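 Rats fasted 12 h, then dosed orally by gavage or by bolus tail-vein injection at 2 ml/kg. Compound given as a 5 mg/ml solution in N-methyl-2-pyrrolidone/Tween 80/water (1:2:7). Samples taken at various times (n = 5) and stored at −70 °C. Plasma deproteinized with acetonitrile containing carbamazepine internal standard, then quantified by LC-MS/MS.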
# [5] = system: Mus musculus; assay: Antiobesity activity in B6.V/J ob/ob mouse assessed as change in gonadal adipose tissue weight at 25 mg/kg, po bid measured after 14 days (reference value: 3.599 +/- 0.155 g); type: functional
# [6] = system: Mus musculus; assay: Antiobesity activity in B6.V/J ob/ob mouse assessed as inhibition of body weight gain at 12.5 mg/kg, ip measured after 12 hrs relative to vehicle-treated control; type: functional; settings: route intraperitoneal
# [7] = system: Mus musculus; assay: Antiobesity activity in B6.V/J ob/ob mouse assessed as change in liver weight at 5 mg/kg, po bid measured after 14 days (reference value: 3.396 +/- 0.162 g); type: functional
# [8] = system: Mus musculus; assay: Antiobesity activity in B6.V/J ob/ob mouse assessed as change in gonadal adipose tissue weight at 50 mg/kg, po bid measured after 14 days (reference value: 3.599 +/- 0.155 g); type: functional
# [9] = biological target: T1, 5-hydroxytryptamine receptor 1A (Homo sapiens, UniProt P08908); assay: Displacement from [3H]8-OH-DPAT from human recombinant 5HT-1A receptor expressed in HEK293 cells after 120 mins; type: cell-based
# T1 sequence (P08908 whole entry): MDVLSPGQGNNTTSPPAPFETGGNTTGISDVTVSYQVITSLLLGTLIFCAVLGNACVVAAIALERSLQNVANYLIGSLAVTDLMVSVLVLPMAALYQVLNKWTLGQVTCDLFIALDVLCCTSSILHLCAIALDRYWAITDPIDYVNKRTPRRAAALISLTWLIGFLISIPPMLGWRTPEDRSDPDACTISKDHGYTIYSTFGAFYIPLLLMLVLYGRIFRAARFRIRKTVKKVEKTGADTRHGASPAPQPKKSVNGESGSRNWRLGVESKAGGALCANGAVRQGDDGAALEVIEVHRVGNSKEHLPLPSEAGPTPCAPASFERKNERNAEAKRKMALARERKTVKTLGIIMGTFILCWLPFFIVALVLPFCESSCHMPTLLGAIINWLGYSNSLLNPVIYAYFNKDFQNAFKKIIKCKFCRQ
# Procedure, shortened: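 Membranes from HEK293-EBNA cells stably expressing recombinant human 5-HT1A. Incubated with 2 nM [3H]8-OH-DPAT and test compound at a range of concentrations in 50 mM Tris-HCl pH 7.4 with 5 mM MgSO4.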
# [10] = biological target: 5-hydroxytryptamine receptor 2B (Homo sapiens, UniProt P41595); assay: Displacement of […] from human recombinant 5HT-2B receptor
# Sequence of 5-hydroxytryptamine receptor 2B (P41595 whole entry): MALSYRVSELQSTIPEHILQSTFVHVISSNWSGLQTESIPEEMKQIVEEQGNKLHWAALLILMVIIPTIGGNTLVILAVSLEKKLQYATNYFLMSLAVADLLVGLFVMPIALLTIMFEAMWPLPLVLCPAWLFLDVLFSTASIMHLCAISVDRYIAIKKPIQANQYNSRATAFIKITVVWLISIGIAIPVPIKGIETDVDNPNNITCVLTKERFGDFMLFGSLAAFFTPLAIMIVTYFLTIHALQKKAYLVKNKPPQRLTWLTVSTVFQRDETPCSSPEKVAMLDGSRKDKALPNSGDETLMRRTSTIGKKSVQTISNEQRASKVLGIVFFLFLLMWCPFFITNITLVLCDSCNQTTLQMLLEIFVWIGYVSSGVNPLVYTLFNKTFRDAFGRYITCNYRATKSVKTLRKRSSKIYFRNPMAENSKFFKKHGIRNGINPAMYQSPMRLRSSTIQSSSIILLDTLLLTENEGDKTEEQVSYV
# [11] = biological target: T2, Alpha-1A adrenergic receptor (Homo sapiens, UniProt P35348); assay: Binding affinity to adrenergic alpha1A receptor (unknown origin)
# T2 sequence (P35348 whole entry): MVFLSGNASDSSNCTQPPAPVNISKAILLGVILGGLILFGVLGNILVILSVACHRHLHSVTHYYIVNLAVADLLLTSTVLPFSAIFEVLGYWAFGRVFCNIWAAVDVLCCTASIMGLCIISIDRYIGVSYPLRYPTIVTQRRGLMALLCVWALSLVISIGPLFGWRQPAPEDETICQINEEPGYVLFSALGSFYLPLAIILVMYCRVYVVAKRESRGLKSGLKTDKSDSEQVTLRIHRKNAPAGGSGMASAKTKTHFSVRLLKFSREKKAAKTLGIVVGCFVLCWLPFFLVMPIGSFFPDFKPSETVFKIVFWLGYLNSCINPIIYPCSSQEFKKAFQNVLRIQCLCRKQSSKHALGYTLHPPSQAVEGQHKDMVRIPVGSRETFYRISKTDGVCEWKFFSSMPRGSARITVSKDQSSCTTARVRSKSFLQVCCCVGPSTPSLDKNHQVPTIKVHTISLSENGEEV
# [12] = system: Mus musculus; assay: Antiobesity activity in B6.V/J ob/ob mouse assessed as change in lung weight at 25 mg/kg, po bid measured after 14 days (reference value: 0.143 +/- 0.013 g); type: functional
# [13] = system: Mus musculus; assay: Antiobesity activity in B6.V/J ob/ob mouse assessed as reduction of food intake at 25 mg/kg, po qd measured after 14 days; type: functional, organism-based; set-up: dose 25 mg/kg
# Procedure, shortened: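 Male ob/ob mice (B6.V-Lep^ob/J) received oral doses once daily for 14 days, with vehicle control. Food intake and body weight gain were followed.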
# [14] = system: Mus musculus; assay: Antiobesity activity in B6.V/J ob/ob mouse assessed as […] at 25 mg/kg, ip measured after 12 hrs relative to vehicle-treated control; type: functional; settings: route intraperitoneal
# [15] = biological target: 5-hydroxytryptamine receptor 2A (Homo sapiens, UniProt P28223); assay: Displacement of [3H]-ketanserin from human recombinant 5HT-2A receptor expressed in CHOK1 cell membranes after 60 mins; set-up: species or system CHO-K1
# Sequence of 5-hydroxytryptamine receptor 2A (P28223 whole entry): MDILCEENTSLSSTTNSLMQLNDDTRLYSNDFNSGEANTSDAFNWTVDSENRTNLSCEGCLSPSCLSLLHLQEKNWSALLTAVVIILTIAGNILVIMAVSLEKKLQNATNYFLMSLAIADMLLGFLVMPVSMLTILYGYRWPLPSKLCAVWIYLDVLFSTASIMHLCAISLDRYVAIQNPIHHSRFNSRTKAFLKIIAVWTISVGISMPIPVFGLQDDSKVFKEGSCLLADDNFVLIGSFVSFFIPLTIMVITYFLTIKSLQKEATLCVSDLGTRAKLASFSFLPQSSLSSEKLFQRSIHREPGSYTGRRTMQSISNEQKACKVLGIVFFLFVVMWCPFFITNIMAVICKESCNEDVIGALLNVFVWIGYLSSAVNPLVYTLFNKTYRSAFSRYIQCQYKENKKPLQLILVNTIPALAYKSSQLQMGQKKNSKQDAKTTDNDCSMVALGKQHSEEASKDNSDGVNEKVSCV
# Procedure, shortened: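 Buffer was 50 mM Tris-HCl pH 7.4 with 5 mM CaCl2 and 0.1% ascorbic acid. Test compound added at a range of concentrations.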
# [16] = system: Mus musculus; assay: Antiobesity activity in B6.V/J ob/ob mouse assessed as change in thymus weight at 25 mg/kg, po bid measured after 14 days (reference value: 0.029 +/- 0.006 g); type: functional
# [17] = AUClast in Sprague-Dawley rat at 10 mg/kg, iv; type: ADME, organism-based; set-up: time 0 - last, dose 10 mg/kg, route intravenous; settings: plasma
# [18] = system: Mus musculus; assay: Antiobesity activity in B6.V/J ob/ob mouse assessed as change in lung weight at 5 mg/kg, po bid measured after 14 days (reference value: 0.143 +/- 0.013 g); type: functional
# [19] = system: Mus musculus; assay: Antiobesity activity in B6.V/J ob/ob mouse assessed as change in heart weight at 25 mg/kg, po bid measured after 14 days (reference value: 0.150 +/- 0.003 g); type: functional
# [20] = Drug uptake in Sprague-Dawley rat brain at 10 mg/kg, po measured at 2 hrs; type: ADME, organism-based; set-up: dose 10 mg/kg, route oral; settings: read-out: Drug uptake; procedure, shortened: as §1
# [21] = AUC (0 to infinity) in Sprague-Dawley rat at 10 mg/kg, po; type: ADME, organism-based; set-up: time infinity, dose 10 mg/kg, route oral; settings: plasma
compound,measurement,setting,value
Cl.Clc1cccc(Nc2nc(Cc3ccccc3)nc3c2CCNCC3)c1,inhibition in vivo at 25 mg/kg,[1],32.7%
same,Activity,[2],0.344 g
same,Activity,[3],0.163 g
same,half-life,[4],12.7 h
same,Activity,[5],3.127 g
same,inhibition in vivo at 12.5 mg/kg,[6],24.9%
same,Activity,[7],3.394 g
same,Activity,[8],3.475 g
same,IC50,[9],1.06 µM
same,IC50,[10],0.032 µM
same,IC50,[11],> 10 µM
same,Activity,[12],0.154 g
same,Activity,[13],inactive
same,inhibition in vivo at 25 mg/kg,[14],51.1%
same,IC50,[15],0.003 µM
same,Activity,[16],0.034 g
same,AUC(0-t),[17],1730 ng·h/mL
same,Activity,[18],0.124 g
same,Activity,[19],0.143 g
same,concentration at 2 h,[20],29.2 ng/mL
same,AUC(0-inf),[21],1050 ng·h/mL

# From ChEMBL document CHEMBL2390866, “Novel pyrimidoazepine analogs as serotonin 5-HT(2A) and 5-HT(2C) receptor ligands for the treatment of obesity” (Eur J Med Chem, 2013)
